Assay outcomes (PubChem BioAssay)
This is a sample that favours compounds with a hit; in the whole collection about 1.9% have one here.
LMPTP inh: blocks human LMPTP phosphatase; P24666; inhibition, % at 20 µM; AID 651560; 360,000 compounds, 0.22% hits; recombinant LMPTP-A, OMFP fluorogenic substrate, fluorescence intensity;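 active means compounds that cut the enzyme signal by at least half of the control window in the single-dose screen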
Target sequence (P24666 whole entry, looked up): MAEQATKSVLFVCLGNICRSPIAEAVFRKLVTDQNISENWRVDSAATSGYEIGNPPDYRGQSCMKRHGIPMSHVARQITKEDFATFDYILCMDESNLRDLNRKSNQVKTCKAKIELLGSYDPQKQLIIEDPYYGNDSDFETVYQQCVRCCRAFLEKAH
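Buffer or medium: Bis-Tris pH 6.0, DTT, detergent; Assay system: LMPTP-A enzyme; Quantity: 0.625 nM enzyme; Detection: endpoint fluorescence intensity; Times: 50 min dark incubation at room temperature; Controls: substrate-only low control, DMSO enzyme-plus-substrate high control; Doses: single 20 µM dose; Read-out: percent inhibition versus substrate-only and uninhibited controls; Reagent: 400 µM OMFP.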
Scp1 inh: inhibitors of human Scp-1 phosphatase. 340,000 compounds, 0.88% hits. Recombinant Scp1, phosphopeptide, malachite green phosphate absorbance. inhibition, % at 20 µM. Q9GZU7;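 active means inhibition above about 50% at 20 µM, limit read from the data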
Target sequence (Q9GZU7 76-261 limits assumed): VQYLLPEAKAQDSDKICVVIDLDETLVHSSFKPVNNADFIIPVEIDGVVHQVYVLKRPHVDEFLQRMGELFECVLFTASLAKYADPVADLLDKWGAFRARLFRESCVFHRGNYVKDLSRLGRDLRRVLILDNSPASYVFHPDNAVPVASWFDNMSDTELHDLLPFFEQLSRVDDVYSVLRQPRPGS
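Times: enzyme reaction 45 min at room temperature, colour 5 min, stabilisation 30 min. Material: SCP-1 catalytic fragment, aa 76-261. Medium: Acidic Tris acetate buffer with magnesium and detergent. Signal: colorimetric free-phosphate detection, absorbance 630 nm. Read-out basis: % inhibition of SCP-1 phosphate liberation. Reagent: Phosphorylated 17-residue peptide substrate.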
STEP inh: inhibitors of human striatal-enriched phosphatase STEP. P54829. recombinant STEP, OMFP fluorogenic substrate, fluorescence. inhibition, % at 20 µM. 360,000 compounds, 0.25% hits;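 active means inhibition at 20 µM, scaled per plate between control wells, above about 37%, limit read from the data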
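medium = Bis-Tris buffer pH 6.0, 2.5 mM DTT, 0.005% Tween 20 | test system = STEP (striatal-enriched tyrosine phosphatase) enzyme, cell-free | measure = normalized % inhibition | compound dosing = 20 µM, 1% DMSO | also added = 25 µM OMFP | schedule = reaction 20 min, ambient temperature | measured by = fluorescence read at 480 nm ex / 540 nm em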
PP5 primary: blocks human protein phosphatase 5 activity; 320,000 compounds, 0.18% hits; AID 1987; purified PP5c, OMFP substrate fluorescence; inhibition, % at 6.7 µM;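 active means inhibition above the campaign's mean inhibition across all tested compounds plus 3 SD, cut at about 9.5% in these data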
PP1 inh: PP1-alpha (human) inhibition in PP5 counter-screen; inhibition, % at 6.7 µM; P62136; purified PP1alpha, OMFP fluorescence; 320,000 compounds, 0.9% hits;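 active means inhibition above the mean inhibition of all tested compounds plus 3 SD, computed separately for each screening campaign, cut at about 15% in these data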
Target sequence (P62136 whole entry, looked up): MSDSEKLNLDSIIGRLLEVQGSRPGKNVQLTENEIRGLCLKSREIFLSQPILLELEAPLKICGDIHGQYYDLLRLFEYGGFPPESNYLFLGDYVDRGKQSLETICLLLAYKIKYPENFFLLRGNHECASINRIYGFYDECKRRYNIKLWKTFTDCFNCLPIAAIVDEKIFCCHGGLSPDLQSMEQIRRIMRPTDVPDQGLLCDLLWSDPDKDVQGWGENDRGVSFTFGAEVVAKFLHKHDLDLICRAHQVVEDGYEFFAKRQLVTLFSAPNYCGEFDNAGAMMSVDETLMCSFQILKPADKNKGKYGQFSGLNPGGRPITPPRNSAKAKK
Each line names hits and unclear results; the compound was inactive in the other large screens.

COc1ccc(NC(=O)CSc2nnc3ccc(-c4ccccn4)nn23)c(OC)c1	none
COc1cc(/C=C2\CCc3c2nc2ccccc2c3C(=O)O)cc(OC)c1OC	Scp1 inh 70.5, STEP inh 41.9
CN1CCc2cccc3c2[C@@H]1Cc1ccc(O)c(O)c1-3	none
COC/C=C/C1=CC2=CC(=O)C(C)(OC(=O)c3cnc4ccccc4n3)C(=O)C2=CN1c1ccc(OC)cc1 (stereo not drawn)	PP1 inh 17.6
O=C(Nc1ccccn1)c1onc2c1CCCC2	Scp1 inh 50.4
COc1ccc(-c2coc3c(C)c4oc(=O)c(CCC(=O)O)c(C)c4cc23)cc1	none
O=C1NC(=Nc2ccc(O)cc2)S/C1=C\C=C\c1ccco1	PP1 inh 16
Cc1nn(-c2ccccn2)c2c1C(c1c(F)cccc1Cl)C1=C(N2)c2ccccc2C1=O (stereo not drawn)	PP1 inh 16.6 (no result: LMPTP inh, Scp1 inh, STEP inh)
Cc1ccc(C(=O)C2=C(O)C(=O)N(Cc3ccccc3)C2c2cccnc2)o1 (stereo not drawn)	none
O=C(Cn1nnc(-c2ccccc2-n2cnnn2)n1)NCc1ccccc1	none
CC(C)(C)c1ccc(Cn2nnc3c(=O)[nH]c(C4CCCN(C(=O)Cc5cccs5)C4)nc32)cc1 (stereo not drawn)	none
CCOC(=O)NC(NC(=O)OCC)C(=O)c1ccc(F)cc1	Scp1 inh 102
Cc1cc(N2C(=O)C(O)=C(C(=O)c3cc4ccccc4o3)C2c2ccc(Br)cc2)no1 (stereo not drawn)	PP1 inh 25.6
Cc1ccc(C)c(N2CCN(C(=O)CN(C)S(=O)(=O)c3cnc[nH]3)CC2)c1	none
CCCN(C(=O)CSc1cc(-c2ccccc2)c2ccc(OC)cc2n1)C1CCS(=O)(=O)C1 (stereo not drawn)	none
CN(C)S(=O)(=O)c1cccc(-n2sc3ccccc3c2=O)c1	Scp1 inh 99.2
CCCCCCOc1ccc(/C(N)=N/O)cc1	none
O=C(Nc1ccccc1C(=O)Nc1ccc(F)cc1)c1ccco1	none
COc1ccccc1N1CCN(Cc2ccc(O)c3ncccc23)CC1	PP1 inh 15.4
COc1ccc(CCn2c(=N)c(C(=O)NCc3ccco3)cc3c(=O)n4ccccc4nc32)cc1	LMPTP inh 60
COC(=O)c1cccc(C23CC4(C2)[C@H](CN(Cc2cccnc2)[C@@H]4c2ccccc2)C3c2ccccc2)c1 (stereo partly drawn)	PP1 inh 16.5
Cc1ccc(-n2cccc2/C=C2\C(=N)N3N=C(c4ccco4)SC3=NC2=O)cc1	Scp1 inh 97.4, STEP inh 63.2
Cc1ccccc1OCC(=O)NNC(=S)NC(=O)c1ccco1	PP1 inh 16.8
Cc1c(C(=O)Cc2ccccc2)n(C)c2ccccc12	none
O=C(COc1ccc([N+](=O)[O-])cc1)Nc1cc(S(=O)(=O)N2CCCCC2)ccc1N1CCCCC1	none
CCOC(=O)c1sc(NC(=O)C2CC2)nc1C	none
C=CCn1c(SCC(=O)NC2CCCC2)nc2scc(-c3ccco3)c2c1=O	none
O=C(O)c1cccc(-n2c(/C=C/c3ccccc3)nc3ccccc3c2=O)c1	none
CC(=O)c1cccc(NC(=O)CSc2nnc(-c3ccncc3)o2)c1	none
COc1ccc(/C=C/C(=O)NC(=S)NNC(=O)c2cccnc2)cc1	PP1 inh 15.9
Cc1cc(O)c(-c2cc(C(=O)NCc3ccc4c(c3)OCO4)[nH]n2)cc1C	PP1 inh 16
O=c1c2cc(F)ccc2sn1-c1ccccc1	Scp1 inh 91.6
O=S1(=O)c2c(F)cccc2OC(COc2ccccc2)CN1CCc1ccc(F)cc1 (stereo not drawn)	none (no result: PP5 primary, PP1 inh)
O=C(Nc1ccccn1)c1csc2c1CCCC2	none
O=C(NC1CCN(Cc2ccc(F)cc2)CC1)c1ccccc1	none
COc1ccc(CN2CC(C(=O)NCc3ccccn3)CC2=O)cc1 (stereo not drawn)	none
CCSC1=C(C#N)C(c2cccc(O)c2)CC(=O)N1 (stereo not drawn)	none
Cc1ccc(C(C(=O)NC2CCCCC2)N2CCCC2)cc1 (stereo not drawn)	PP1 inh 17
O=C(O)CCC1c2cc3c4cc2OC2Oc5cc6c(cc51)C(CCC(=O)O)c1cc5c7cc1OC(O6)c1cc6cc(c1)Oc1cc(cc(C(=O)O)c1)Oc1cc8cc(c1)C(Oc1cc(c(cc1C5CCC(=O)O)C3CCC(=O)O)OC(O4)c1cc(cc(c1)Oc1cc(cc(C(=O)O)c1)O8)Oc1cc(cc(C(=O)O)c1)Oc1cc(cc2c1)Oc1cc(cc(C(=O)O)c1)O6)O7 (stereo not drawn)	PP5 primary 12.6, PP1 inh 90.5 (no result: LMPTP inh, Scp1 inh, STEP inh)
CCCCn1c(N)c(N(CCC(C)C)C(=O)c2cccc(N3C(=O)c4ccccc4C3=O)c2)c(=O)[nH]c1=O	none
COC(=O)c1cc(NC(=O)c2c(-c3ccccc3)noc2C)ccc1N1CCOCC1	none
CCOC(=O)c1sc2nc(OCCN3CCOCC3)cc(C)c2c1N	LMPTP inh 56.8 (no result: Scp1 inh, STEP inh, PP5 primary, PP1 inh)
Nc1cc(=O)[nH]c(=O)n1-c1cccc(F)c1	none
Nc1ccc(N2CCCCC2)c2nonc12	PP5 primary 11.0, PP1 inh 16.7
CC(=Cc1ccccc1)C=C1SC(=S)N(CCCC(=O)Nc2ccc(C(=O)O)cc2)C1=O	LMPTP inh 61.4 (no result: Scp1 inh, PP5 primary, PP1 inh)
Cc1ccc(S(=O)(=O)Nc2ccc3c(c2)CC(=O)N([C@H](C)CO)C[C@@H](C)[C@H](CN(C)S(=O)(=O)c2ccccc2)O3)cc1	none (no result: PP5 primary, PP1 inh)
C=CCn1c(C)cc(C(=O)CSc2nnc(NCc3ccccc3)s2)c1C	PP5 primary 12
CCc1ccc2[nH]c3nc(N/N=C/c4ccc(O)cc4O)nnc3c2c1	PP1 inh 17
COc1ccc(/C=N/NC(=O)c2ccccc2O)cc1Cn1cc([N+](=O)[O-])cn1	none
O=C(O)c1cc(NS(=O)(=O)c2cccc3nsnc23)cc(C(=O)O)c1	none
O=C1CC(=O)N(Cc2ccco2)C(=S)N1	LMPTP inh 51, Scp1 inh 93, STEP inh 83
C[C@H](CO)N1C[C@H](C)[C@@H](CN(C)C(=O)Nc2ccccc2)Oc2c(NS(=O)(=O)c3cn(C)cn3)cccc2C1=O	none (no result: PP5 primary, PP1 inh)
NC(=O)CN1C(=O)C(O)(CC(=O)c2ccccc2O)c2ccccc21 (stereo not drawn)	none
COc1ccc(/C=N/Nc2cc(C)nc3ccccc23)cc1	LMPTP inh 62
Cn1nc([N+](=O)[O-])nc1Sc1nnnn1-c1cccc(C(=O)O)c1	none
CC(C)=CC/C=C1\CCC(C(=O)O)C(C(=O)O)C1 (stereo not drawn)	none
Cc1ccc(O)c(C(=O)c2cc(C(=O)NCCc3ccccc3)c(=O)n(CCc3ccccc3)c2)c1	PP1 inh 17.3
O=c1c2cc(C(F)(F)F)ccc2sn1-c1ccccc1	none (no result: Scp1 inh, PP5 primary, PP1 inh)
O=C(O)C1CCCN(S(=O)(=O)c2ccccc2)C1 (stereo not drawn)	none
CC(C)c1ccccc1NC(=O)COc1ccc2c(=O)c(Oc3ccc4ccccc4c3)coc2c1	PP1 inh 18.4 (no result: LMPTP inh, Scp1 inh, STEP inh)
CCOc1ccc2[nH]c3c(NCC(C)C)ncnc3c2c1	none
N#CC(C(=O)NCc1ccccc1)c1nc2ccccc2nc1N1CCCC1 (stereo not drawn)	none
O=C1OC(c2ccc(F)cc2)=N/C1=C\C=C/c1ccccc1	none
FC(F)(F)c1ccc(C2[C@H]3CN(Cc4cccnc4)[C@H](c4ccccc4)C34CC2(c2ccccc2)C4)cc1 (stereo partly drawn)	PP1 inh 16.3
O=c1c2ccccc2nc(/C=C/c2cccnc2)n1CCc1ccccc1	PP1 inh 15.7
Cc1sc(NC(=O)c2sc3nc4c(C)cccc4cc3c2N)c(C#N)c1C	PP1 inh 17
